Measured values taken from article PMC8408915 (Biochemistry, 2021).

Molecular target: T1, KDAC8 (Homo sapiens, UniProt Q9BY41)
T1 sequence (Q9BY41 1-377): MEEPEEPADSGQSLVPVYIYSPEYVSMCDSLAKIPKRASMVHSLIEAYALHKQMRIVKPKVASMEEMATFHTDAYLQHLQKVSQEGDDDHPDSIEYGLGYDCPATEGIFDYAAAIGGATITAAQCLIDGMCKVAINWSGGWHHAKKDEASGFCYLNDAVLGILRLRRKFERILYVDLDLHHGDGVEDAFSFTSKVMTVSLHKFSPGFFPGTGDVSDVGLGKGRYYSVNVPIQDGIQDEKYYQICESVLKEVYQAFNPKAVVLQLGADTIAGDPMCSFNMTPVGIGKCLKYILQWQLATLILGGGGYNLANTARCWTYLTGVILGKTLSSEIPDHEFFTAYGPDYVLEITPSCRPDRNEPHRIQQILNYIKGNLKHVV
Assay: KDAC8 endpoint in vitro deacetylation activity assay
Type: biochemical
Details: low ionic strength buffer; 200 nM KDAC8, 100 μM peptide, 25 °C, 15-60 min; average of n≥3; limit of reliable detection 0.0004 s^−1
Summary of the method: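 KDAC8 carried a C-terminal His6 tag. It was expressed in ExpiSf9 cells after bacmid transfection (28 °C, 5 days, then 2 days of suspension amplification) and purified on cobalt (TALON) affinity resin. Peptides were N-terminally acetylated and C-terminally amidated. Buffer was 30 mM potassium phosphate pH 7.6 with 5% glycerol and no KCl. Product was detected with fluorescamine, and endpoint activity was averaged.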

| Substance | Specific activity of KDAC8 with biologically relevant putative KDAC substrates |
| --- | --- |
| APRK^acQLA | 0.00163 ± 0.00014 s^−1 |
| LGGK^acQRA | - (- indicates no activity above the limit of reliable detection (0.0004 s^−1).) |
| PEAK^acSLL | - (- indicates no activity above the limit of reliable detection (0.0004 s^−1).) |
| GVGK^acYIN | 0.0007 ± 0.0004 s^−1 |
| SVRK^acGIM | 0.0036 ± 0.0008 s^−1 |
| EIGK^acTLA | - (- indicates no activity above the limit of reliable detection (0.0004 s^−1).) |
| ITGK^acPSG | - (- indicates no activity above the limit of reliable detection (0.0004 s^−1).) |
| AARK^acSAP | 0.0026 ± 0.0002 s^−1 |
| QTAK^acDAG | - (- indicates no activity above the limit of reliable detection (0.0004 s^−1).) |
| TGGK^acAPR | - (- indicates no activity above the limit of reliable detection (0.0004 s^−1).) |
| LSGK^acGNP | - (- indicates no activity above the limit of reliable detection (0.0004 s^−1).) |
| SHLK^acAHL | - (- indicates no activity above the limit of reliable detection (0.0004 s^−1).) |
| GTAK^acSVT | - (- indicates no activity above the limit of reliable detection (0.0004 s^−1).) |
| EVGK^acLLN | - (- indicates no activity above the limit of reliable detection (0.0004 s^−1).) |
| GALK^acAPS | - (- indicates no activity above the limit of reliable detection (0.0004 s^−1).) |
